Results reported in ChEMBL document CHEMBL3769320, “Cell Penetrant Inhibitors of the KDM4 and KDM5 Families of Histone Lysine Demethylases. 2. Pyrido[3,4-d]pyrimidin-4(3H)-one Derivatives” (J Med Chem, 2016).

Experiments:
[1] = biological target: T1, Lysine-specific demethylase 4C (Homo sapiens, UniProt Q9H3R0); assay: Inhibition of N-terminal his-tagged human KDM4C expressed in Escherichia coli BL21(DE3) using trimethylated peptide substrate by RFMS assay
T1 sequence (Q9H3R0 whole entry): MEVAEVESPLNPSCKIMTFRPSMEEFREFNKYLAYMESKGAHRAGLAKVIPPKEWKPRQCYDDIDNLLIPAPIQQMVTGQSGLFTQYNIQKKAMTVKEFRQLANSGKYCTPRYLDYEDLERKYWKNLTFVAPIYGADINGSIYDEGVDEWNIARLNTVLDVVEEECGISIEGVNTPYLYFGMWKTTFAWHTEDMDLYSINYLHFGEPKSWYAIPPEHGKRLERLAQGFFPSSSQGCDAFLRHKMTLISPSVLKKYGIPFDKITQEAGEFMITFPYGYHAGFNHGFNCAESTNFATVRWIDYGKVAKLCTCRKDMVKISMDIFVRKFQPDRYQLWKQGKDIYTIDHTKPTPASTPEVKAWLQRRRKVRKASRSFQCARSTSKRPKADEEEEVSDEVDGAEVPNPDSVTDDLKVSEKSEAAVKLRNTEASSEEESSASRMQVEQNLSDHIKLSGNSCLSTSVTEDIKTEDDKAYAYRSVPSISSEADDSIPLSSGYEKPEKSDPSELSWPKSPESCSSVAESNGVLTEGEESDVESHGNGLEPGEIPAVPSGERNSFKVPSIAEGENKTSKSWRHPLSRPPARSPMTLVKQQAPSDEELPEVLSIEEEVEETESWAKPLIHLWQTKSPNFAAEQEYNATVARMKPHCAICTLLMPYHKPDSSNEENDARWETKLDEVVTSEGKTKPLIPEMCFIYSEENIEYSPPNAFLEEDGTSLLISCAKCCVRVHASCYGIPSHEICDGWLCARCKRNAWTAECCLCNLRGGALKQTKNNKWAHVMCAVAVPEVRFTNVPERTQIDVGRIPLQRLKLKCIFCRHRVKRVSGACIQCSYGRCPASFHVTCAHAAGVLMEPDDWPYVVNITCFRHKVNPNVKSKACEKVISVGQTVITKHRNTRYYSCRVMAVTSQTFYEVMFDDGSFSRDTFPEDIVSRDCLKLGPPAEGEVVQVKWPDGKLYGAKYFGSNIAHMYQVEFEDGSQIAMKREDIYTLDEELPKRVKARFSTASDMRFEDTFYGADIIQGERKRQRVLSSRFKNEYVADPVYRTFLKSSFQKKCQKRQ

physchem = conditions: buffer, pH 7.4
[2] = biological target: T1, Lysine-specific demethylase 4C; assay: Inhibition of N-terminal his-tagged full-length human KDM4C transfected in U2OS cells assessed as inhibition of H3K9Me3 demethylation for 24 hrs; type: cell-based
[3] = biological target: T2, Lysine-specific demethylase 4E (Homo sapiens, UniProt B2RXH2); assay: Inhibition of KDM4E (unknown origin) by RFMS assay
T2 sequence (B2RXH2 whole entry): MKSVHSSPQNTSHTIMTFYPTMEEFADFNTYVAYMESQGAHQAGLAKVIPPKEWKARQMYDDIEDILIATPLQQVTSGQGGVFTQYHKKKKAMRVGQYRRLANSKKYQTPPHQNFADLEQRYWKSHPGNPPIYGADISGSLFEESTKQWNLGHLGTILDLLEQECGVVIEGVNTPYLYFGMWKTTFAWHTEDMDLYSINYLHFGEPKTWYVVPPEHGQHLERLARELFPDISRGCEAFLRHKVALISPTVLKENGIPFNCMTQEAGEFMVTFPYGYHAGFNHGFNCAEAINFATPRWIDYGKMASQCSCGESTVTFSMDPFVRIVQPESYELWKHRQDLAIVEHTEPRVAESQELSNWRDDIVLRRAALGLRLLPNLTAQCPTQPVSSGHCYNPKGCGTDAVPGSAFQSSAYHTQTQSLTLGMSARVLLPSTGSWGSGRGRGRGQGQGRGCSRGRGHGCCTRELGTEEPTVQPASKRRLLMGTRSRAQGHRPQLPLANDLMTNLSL

[4] = biological target: T1, Lysine-specific demethylase 4C; assay: Inhibition of N-terminal HALO-tagged full-length human KDM4C transfected in U2OS cells assessed as inhibition of H3K9Me3 demethylation for 24 hrs
[5] = biological target: T3, Lysine-specific demethylase 4A (Homo sapiens, UniProt O75164); assay: Inhibition of KDM4A (unknown origin) by RFMS assay
T3 sequence (O75164 whole entry): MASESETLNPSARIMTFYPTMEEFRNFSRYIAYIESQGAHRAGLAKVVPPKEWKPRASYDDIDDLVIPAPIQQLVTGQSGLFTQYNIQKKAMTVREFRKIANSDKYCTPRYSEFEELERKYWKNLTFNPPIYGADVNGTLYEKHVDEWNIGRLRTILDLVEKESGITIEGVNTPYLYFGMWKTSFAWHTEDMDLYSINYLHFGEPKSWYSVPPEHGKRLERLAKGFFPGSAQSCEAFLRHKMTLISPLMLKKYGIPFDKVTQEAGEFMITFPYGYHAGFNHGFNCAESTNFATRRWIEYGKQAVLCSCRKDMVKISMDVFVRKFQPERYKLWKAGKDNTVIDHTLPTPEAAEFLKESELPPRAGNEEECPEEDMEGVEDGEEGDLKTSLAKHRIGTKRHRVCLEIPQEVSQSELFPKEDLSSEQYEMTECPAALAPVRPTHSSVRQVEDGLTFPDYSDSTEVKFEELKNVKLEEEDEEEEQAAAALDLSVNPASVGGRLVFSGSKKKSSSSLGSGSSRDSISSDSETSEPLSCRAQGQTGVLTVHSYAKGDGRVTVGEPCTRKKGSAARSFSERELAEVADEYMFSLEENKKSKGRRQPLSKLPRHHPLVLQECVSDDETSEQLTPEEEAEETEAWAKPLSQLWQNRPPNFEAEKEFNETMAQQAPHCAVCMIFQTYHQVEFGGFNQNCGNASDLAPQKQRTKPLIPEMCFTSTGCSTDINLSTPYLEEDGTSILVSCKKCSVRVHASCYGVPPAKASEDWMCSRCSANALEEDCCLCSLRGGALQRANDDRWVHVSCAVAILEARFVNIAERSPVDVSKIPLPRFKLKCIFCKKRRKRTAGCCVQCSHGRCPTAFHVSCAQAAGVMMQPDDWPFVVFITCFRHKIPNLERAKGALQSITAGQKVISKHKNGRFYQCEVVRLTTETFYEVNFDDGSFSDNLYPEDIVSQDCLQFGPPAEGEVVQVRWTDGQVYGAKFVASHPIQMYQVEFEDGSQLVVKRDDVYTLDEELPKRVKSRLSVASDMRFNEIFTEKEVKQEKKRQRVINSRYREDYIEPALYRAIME

[6] = biological target: T4, Lysine-specific demethylase 4D (Homo sapiens, UniProt Q6B0I6); assay: Inhibition of KDM4D (unknown origin) by RFMS assay
T4 sequence (Q6B0I6 whole entry): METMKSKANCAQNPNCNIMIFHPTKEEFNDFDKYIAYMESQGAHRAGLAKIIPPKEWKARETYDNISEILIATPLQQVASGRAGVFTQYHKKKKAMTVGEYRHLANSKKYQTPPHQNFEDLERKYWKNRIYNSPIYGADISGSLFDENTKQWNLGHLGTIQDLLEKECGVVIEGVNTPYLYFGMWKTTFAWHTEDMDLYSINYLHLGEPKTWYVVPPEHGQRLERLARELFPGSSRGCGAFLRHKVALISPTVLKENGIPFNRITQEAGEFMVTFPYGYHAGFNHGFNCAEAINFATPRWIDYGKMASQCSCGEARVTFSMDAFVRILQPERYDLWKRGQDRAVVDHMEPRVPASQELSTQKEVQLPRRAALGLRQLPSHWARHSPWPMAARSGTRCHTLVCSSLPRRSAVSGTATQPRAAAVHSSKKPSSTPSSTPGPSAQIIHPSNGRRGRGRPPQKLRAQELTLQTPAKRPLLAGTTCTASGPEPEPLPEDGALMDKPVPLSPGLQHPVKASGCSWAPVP

[7] = biological target: T5, Lysine-specific demethylase 5C (Homo sapiens, UniProt P41229); assay: Inhibition of human KDM5C transfected in U2OS cells assessed as inhibition of […] demethylation for 24 hrs; type: cell-based
T5 sequence (P41229 whole entry): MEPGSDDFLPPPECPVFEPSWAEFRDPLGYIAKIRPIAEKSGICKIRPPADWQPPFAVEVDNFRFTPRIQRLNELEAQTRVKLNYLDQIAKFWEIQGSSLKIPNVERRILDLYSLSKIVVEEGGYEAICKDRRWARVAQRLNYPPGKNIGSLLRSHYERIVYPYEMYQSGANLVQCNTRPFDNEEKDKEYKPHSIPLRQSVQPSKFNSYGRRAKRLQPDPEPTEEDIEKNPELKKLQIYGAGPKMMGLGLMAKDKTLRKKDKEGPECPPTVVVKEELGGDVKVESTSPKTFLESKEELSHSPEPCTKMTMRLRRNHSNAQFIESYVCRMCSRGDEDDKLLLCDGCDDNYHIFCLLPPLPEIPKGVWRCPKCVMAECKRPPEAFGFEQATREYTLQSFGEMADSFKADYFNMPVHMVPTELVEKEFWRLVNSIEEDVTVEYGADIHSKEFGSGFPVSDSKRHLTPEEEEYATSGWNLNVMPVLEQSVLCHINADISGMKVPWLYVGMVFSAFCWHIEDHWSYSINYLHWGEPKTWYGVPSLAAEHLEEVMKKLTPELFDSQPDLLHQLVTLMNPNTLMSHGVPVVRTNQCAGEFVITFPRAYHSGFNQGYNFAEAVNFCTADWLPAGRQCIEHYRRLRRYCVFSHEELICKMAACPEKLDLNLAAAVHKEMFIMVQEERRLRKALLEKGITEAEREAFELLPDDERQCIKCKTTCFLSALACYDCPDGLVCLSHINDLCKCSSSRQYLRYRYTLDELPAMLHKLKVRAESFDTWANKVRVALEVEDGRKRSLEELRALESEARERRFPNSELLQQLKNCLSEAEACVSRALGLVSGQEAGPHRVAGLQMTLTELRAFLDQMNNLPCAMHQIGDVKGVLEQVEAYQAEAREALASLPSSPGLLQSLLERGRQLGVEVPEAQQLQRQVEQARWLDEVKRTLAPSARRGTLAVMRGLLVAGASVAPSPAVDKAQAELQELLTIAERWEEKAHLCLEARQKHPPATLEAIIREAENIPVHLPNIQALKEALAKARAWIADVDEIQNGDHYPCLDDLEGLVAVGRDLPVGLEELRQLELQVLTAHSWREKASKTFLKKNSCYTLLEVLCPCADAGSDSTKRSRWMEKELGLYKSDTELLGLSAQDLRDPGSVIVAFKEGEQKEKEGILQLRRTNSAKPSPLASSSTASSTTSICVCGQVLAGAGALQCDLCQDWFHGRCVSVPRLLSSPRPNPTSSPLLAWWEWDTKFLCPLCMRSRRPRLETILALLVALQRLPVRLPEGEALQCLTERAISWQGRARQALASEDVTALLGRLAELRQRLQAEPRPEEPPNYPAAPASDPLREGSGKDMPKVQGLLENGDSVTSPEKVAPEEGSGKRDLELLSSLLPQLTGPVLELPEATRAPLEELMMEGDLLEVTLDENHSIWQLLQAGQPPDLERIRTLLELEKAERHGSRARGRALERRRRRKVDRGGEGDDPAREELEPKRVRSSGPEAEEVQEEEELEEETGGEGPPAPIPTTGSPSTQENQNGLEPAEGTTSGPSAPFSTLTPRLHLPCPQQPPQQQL
Method in brief: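 High-content cell imaging assay in U2OS cells overexpressing KDM5C, the same cell type as the KDM4C cellular mechanistic assay. Cellular potency reported as pIC50.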

[8] = biological target: Lysine-specific demethylase 6B (Homo sapiens, UniProt O15054); assay: Inhibition of KDM6B (unknown origin) by RFMS assay
Chain of Lysine-specific demethylase 6B (O15054 whole entry, the tested form may be a part): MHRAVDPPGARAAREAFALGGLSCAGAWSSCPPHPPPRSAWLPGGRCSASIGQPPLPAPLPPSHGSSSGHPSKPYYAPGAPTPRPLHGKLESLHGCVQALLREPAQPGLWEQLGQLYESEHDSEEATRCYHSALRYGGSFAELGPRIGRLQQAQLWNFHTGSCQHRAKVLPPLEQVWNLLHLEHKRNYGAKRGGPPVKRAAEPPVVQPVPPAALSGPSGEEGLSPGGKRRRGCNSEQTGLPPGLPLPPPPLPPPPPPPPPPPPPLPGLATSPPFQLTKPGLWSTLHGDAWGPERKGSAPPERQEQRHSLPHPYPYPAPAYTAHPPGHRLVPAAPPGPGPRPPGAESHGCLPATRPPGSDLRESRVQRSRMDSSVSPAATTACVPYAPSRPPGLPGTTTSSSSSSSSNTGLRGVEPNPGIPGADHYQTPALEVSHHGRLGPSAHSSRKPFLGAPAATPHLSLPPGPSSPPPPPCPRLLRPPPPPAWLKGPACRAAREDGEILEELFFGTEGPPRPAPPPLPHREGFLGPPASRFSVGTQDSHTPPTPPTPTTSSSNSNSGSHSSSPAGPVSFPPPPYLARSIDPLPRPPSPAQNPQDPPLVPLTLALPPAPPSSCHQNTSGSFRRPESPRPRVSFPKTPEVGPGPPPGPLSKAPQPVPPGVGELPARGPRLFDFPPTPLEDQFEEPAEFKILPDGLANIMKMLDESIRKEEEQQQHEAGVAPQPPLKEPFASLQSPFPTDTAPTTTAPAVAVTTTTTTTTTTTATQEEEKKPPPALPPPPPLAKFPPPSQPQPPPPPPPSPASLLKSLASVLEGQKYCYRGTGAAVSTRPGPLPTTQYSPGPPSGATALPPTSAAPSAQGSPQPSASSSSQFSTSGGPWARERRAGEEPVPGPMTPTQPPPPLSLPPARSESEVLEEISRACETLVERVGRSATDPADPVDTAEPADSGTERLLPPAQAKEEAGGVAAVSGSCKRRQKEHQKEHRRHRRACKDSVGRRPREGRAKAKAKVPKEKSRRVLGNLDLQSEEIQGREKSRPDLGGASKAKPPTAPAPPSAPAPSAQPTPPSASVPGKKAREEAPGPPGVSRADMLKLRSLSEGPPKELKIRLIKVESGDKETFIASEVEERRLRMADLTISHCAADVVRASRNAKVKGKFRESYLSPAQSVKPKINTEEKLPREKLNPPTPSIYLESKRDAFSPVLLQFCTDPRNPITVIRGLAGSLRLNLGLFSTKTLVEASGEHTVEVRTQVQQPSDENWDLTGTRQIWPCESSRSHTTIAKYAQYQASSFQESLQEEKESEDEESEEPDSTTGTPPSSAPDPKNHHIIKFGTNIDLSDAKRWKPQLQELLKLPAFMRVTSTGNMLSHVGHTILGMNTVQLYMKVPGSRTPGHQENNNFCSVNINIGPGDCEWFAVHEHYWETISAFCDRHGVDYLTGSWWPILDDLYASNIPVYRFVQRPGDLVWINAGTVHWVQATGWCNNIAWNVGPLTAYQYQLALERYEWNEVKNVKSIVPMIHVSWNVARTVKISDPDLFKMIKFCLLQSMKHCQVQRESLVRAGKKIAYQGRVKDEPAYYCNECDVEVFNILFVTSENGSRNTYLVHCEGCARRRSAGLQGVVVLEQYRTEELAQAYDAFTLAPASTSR

[9] = biological target: T5, Lysine-specific demethylase 5C; assay: Inhibition of KDM5C catalytic domain (1 -764 aa) (unknown origin) expressed in Sf9 cells using H3K4Me3 peptide as substrate by RFMS assay
Prolyl hydroxylase EGLN3 = Prolyl hydroxylase EGLN3 (Homo sapiens, UniProt Q9H6Z9); assay: Inhibition of full-length EGLN3 (unknown origin) expressed in Escherichia coli BL21(DE3) cells by HTRF assay
Chain of Prolyl hydroxylase EGLN3 (Q9H6Z9 whole entry): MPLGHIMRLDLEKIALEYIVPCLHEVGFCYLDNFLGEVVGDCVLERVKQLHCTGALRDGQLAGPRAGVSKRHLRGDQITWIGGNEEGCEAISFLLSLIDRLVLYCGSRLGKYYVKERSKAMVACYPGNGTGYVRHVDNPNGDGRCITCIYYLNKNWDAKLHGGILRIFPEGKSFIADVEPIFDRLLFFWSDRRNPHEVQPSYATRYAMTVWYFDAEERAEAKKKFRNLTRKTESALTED

Structure (SMILES)	IC50 [1]	logD (physchem)	IC50 [2]	also measured
CC(C)n1cc(Oc2nc3cnccc3c(=O)[nH]2)cn1	501 nM	0.7	5010 nM	
Cc1c(Oc2nc3cnccc3c(=O)[nH]2)cnn1C	2000 nM	-0.2		
Nc1cnccc1C(=O)O				IC50 [3]: 1260 nM
O=c1[nH]c(Oc2cnn(C3CCCCC3)c2)nc2cnccc12	398 nM	2.2	3980 nM	
Cn1cc(Oc2nc3cnccc3c(=O)[nH]2)cn1	398 nM	-0.3	7940 nM	
O=c1[nH]ccc2cnccc12	> 100000 nM			
O=c1ncn(CCCc2ccccc2)c2cnccc12	≥ 100000 nM			
O=c1[nH]c(OCC2CCCCC2)nc2cnccc12	3160 nM	4.5	> 100000 nM	
O=c1[nH]c(Oc2ccccc2)nc2cnccc12	631 nM	1.2	12600 nM	
O=c1ncn(Cc2ccccc2)c2cnccc12	25100 nM			
O=c1[nH]c(Oc2ccc(Cl)c(O)c2)nc2cnccc12	398 nM	1.1		IC50 [4]: 2000 nM; IC50 [5]: 398 nM; IC50 [6]: 316 nM; IC50 ([7]; read-out: pIC50 (converted)): 31600 nM; IC50 [8]: > 100000 nM; IC50 [9]: 200 nM; IC50 (Prolyl hydroxylase EGLN3): > 100000 nM; IC50 [3]: 126 nM
O=c1[nH]c(-c2ccccc2)nc2cnccc12	20000 nM			
O=c1[nH]c(Oc2cnn(CC3CCCCC3)c2)nc2cnccc12	631 nM	2.9	5010 nM	IC50 [4]: 2000 nM; IC50 [5]: 631 nM; IC50 [6]: 398 nM; IC50 ([7]; read-out: IC50): 2500 nM; IC50 [8]: > 100000 nM; IC50 [9]: 79.4 nM; IC50 (Prolyl hydroxylase EGLN3): > 100000 nM; IC50 [3]: 501 nM
O=c1[nH]c(Oc2ccc(Cl)cc2)nc2cnccc12	501 nM		10000 nM	
O=c1[nH][nH]c2cnccc12	> 100000 nM			
O=c1[nH]c(Oc2cnn(C3CCCCCC3)c2)nc2cnccc12	501 nM	2.9	2510 nM	

Structure (SMILES)	IC50 [1]	logD (physchem)	IC50 [2]	also measured
O=c1[nH]c(Oc2cnn(C3CCCC3)c2)nc2cnccc12	631 nM	1.7		IC50 [4]: 2000 nM; IC50 [5]: 794 nM; IC50 [6]: 501 nM; IC50 ([7]; read-out: IC50): 2500 nM; IC50 ([7]; read-out: pIC50 (converted)): 5010 nM; IC50 [8]: > 100000 nM; IC50 [9]: 126 nM; IC50 (Prolyl hydroxylase EGLN3): > 100000 nM; IC50 [3]: 398 nM
O=c1[nH]c(Oc2cccnc2)nc2cnccc12	501 nM	-0.2	12600 nM	
O=c1[nH]c(OCc2ccccc2)nc2cnccc12	2000 nM	2.8	> 100000 nM	
O=c1[nH]c(Oc2cccc(O)c2)nc2cnccc12	200 nM	0.3	10000 nM	
Cc1nn(C)cc1Oc1nc2cnccc2c(=O)[nH]1	2510 nM	0	> 100000 nM	
O=c1[nH]c(OC2CCCCC2)nc2cnccc12	3160 nM	3.7	25100 nM	
COc1cccc(Cn2cc(Oc3nc4cnccc4c(=O)[nH]3)cn2)c1	631 nM	2	6310 nM	
O=c1[nH]c(Oc2cnn(Cc3cccnc3)c2)nc2cnccc12	631 nM	0.3	12600 nM	
O=c1[nH]c(Oc2cn[nH]c2)nc2cnccc12	398 nM	-0.6	7940 nM	
CC(C)c1ccc(Oc2nc3cnccc3c(=O)[nH]2)cn1	1000 nM	1.5		IC50 [4]: 2000 nM; IC50 [5]: 1580 nM; IC50 [6]: 631 nM; IC50 ([7]; read-out: pIC50 (converted)): 50100 nM; IC50 [9]: 126 nM; IC50 [3]: 398 nM
O=c1[nH]ncc2cnccc12	> 100000 nM			
O=c1[nH]c(-c2cncc(F)c2)nc2cnccc12	2000 nM			
O=c1[nH]c(Oc2cnn(Cc3ccccc3)c2)nc2ncccc12	> 100000 nM		> 100000 nM	IC50 [5]: > 100000 nM; IC50 [6]: > 100000 nM; IC50 ([7]; read-out: pIC50 (converted)): > 100000 nM; IC50 [8]: > 100000 nM; IC50 [9]: 31600 nM; IC50 (Prolyl hydroxylase EGLN3): > 100000 nM; IC50 [3]: > 100000 nM
O=c1[nH]c(-c2cccnc2)nc2cnccc12	7940 nM			
O=c1[nH]c(Oc2cnn(-c3ccccc3)c2)nc2cnccc12	398 nM	1.9	3980 nM	
